Assay outcomes: PubChem, several laboratories
EBI2 antag = antagonists of human EBI2 receptor; inhibition, % at 5 µM; P32249; 360,000 tested, 0.81% active; EBI2 beta-arrestin recruitment, luminescence, 7a,25-OHC stimulated; in the data active = inhibition above about 38%;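 note: enzyme fragment complementation signal reports receptor beta-arrestin coupling in cells; 0% = agonist plus DMSO wells and 100% = wells without agonist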
Granule exo inh = lytic granule exocytosis inhibition. TALL-104 LAMP-1 surface exposure, flow cytometry; cells stimulated with thapsigargin and PMA. inhibition, % at 10 µM. 360,000 tested, 0.66% active. AID 651702;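 active = inhibition above about 55%, limit read from the data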
Myeloid diff MLP = compounds promoting myeloid differentiation. ER-HoxA9 myeloid progenitors, lysozyme-GFP differentiation, flow cytometry. calls only at 10 µM. 360,000 tested, 1% active. AID 624256;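 active = normalized GFP-positive differentiation at or above the plate's own cutoff, the solvent-only control mean plus 3 SD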;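 note: cells exposed to compound for four days before flow analysis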
MC4R antagonist = antagonists of human melanocortin 4 receptor (MC4R) | P32245 | MC4R-expressing cells, MTII-stimulated cAMP, LANCE TR-FRET | inhibition, % at 6.5 µM | 360,000 tested, 0.48% active;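 active = inhibition above its plate's cutoff, the mean of tested wells on that plate plus 3 SD, cut at about 29% in these data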;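 note: 0% = Melanotan II alone and 100% = Melanotan II plus saturating MCL0020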
Target sequence (P32245 whole entry, looked up): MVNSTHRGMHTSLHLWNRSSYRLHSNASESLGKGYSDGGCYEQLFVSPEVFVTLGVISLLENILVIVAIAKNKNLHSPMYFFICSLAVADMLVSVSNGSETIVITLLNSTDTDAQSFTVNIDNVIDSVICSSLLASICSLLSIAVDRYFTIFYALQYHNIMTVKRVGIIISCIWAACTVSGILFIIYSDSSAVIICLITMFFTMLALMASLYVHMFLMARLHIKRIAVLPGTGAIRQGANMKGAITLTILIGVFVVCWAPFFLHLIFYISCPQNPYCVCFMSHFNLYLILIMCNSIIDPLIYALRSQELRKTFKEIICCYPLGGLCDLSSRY
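Test system: U2OS cells stably expressing human melanocortin 4 receptor (MC4R); also added: Melanotan II challenge; compound: 6.5 µM single dose; timing: 30-min compound preincubation, 1-h Melanotan II challenge, 1-h detection, room temperature; signal: Eu-cAMP/anti-cAMP TR-FRET, emission 671 nm; repeats: one well per compound, no replicates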
MC4R barr agon = agonists of human melanocortin 4 receptor (MC4R) beta-arrestin | P32245 | U2OS MC4R beta-arrestin complementation, luminescence; percent of melanotan II response, DMSO zero | activation, % at 8.9 µM | 360,000 tested, 0.98% active;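 active = activation above a per-plate cutoff, the mean activation of sample wells on that plate plus 3 SD, cut at about 8% in these data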
* marks the source's active call; other numbers are inactive results; i = inactive; ? = inconclusive; · = not tested or not shown; + = active, no number. Most compounds without a hit are left out; they make up all but 3.7% or so of the library.

SMILES | EBI2 antag | Granule exo inh | Myeloid diff MLP | MC4R antagonist | MC4R barr agon
Cc1ccc2nsnc2c1-n1c(C)nc2ccccc2c1=O | -8 | 0 | + | -9 | 0
c1ccc2c(CN3CCCCCCC3)c[nH]c2c1 | -2 | 9 | + | 0 | -3
Oc1ccccc1-[n+]1c(-c2ccccc2)cc(-c2ccccc2)c(O)c1-c1ccccc1 | -9 | 74* | i | 11 | 2
CCC(C)NC(=O)CCC(=O)OC1O[C@H]2OC3(C)CC[C@H]4[C@H](C)CCC(C1C)C24OO3 (stereo not given in full) | -21 | 1 | ? | 14 | 1
CCOC(=O)[C@@]1(C#N)[C@@H]2C=CC(C(N)=O)=CN2[C@@H](C(N)=O)[C@@H]1c1cccc(Cl)c1 | -3 | 1 | + | 15 | 0
CC1OC(OC2CC(O)C3(CO)C4C(O)CC5(C)C(C6=CC(=O)OC6)CCC5(O)C4CCC3(O)C2)C(O)C(O)C1O (stereo not given) | -9 | 0 | i | 13 | 16*
Nc1nc(N)c2cnnn2n1 | -6 | -10 | i | 12 | 0
CCOC(=O)c1nc2ccccc2c(=O)n1-c1ccc(C)cc1 | 5 | -2 | i | 1 | -2
COc1ccccc1OCC(=O)N1CCN(Cc2ccc3c(c2)OCO3)CC1 | 0 | -1 | i | -3 | -1
COc1cc(/C=C/[N+](=O)[O-])ccc1O | -26 | 19 | + | 3 | -4
O=C1NC(=O)N(c2ccc(F)cc2)C(=O)/C1=C/c1ccc(N2CCOCC2)cc1 | 5 | 6 | i | 19 | -1
Cc1nn(Cc2ccc(Cl)cc2Cl)c(Cl)c1C(=O)NC1CCCc2ccccc21 (stereo not given) | 22 | 1 | i | -1 | -2
c1ccc2c(CN3CCN(C4CCCCC4)CC3)c[nH]c2c1 | -6 | -6 | i | 1 | 1
O=C(c1cc(C(=O)NCc2ccccc2)c(=O)n(Cc2ccccc2)c1)c1cc(Br)ccc1O | 21 | -2 | i | 13 | -1
CC[n+]1c(-c2ccccc2)c2cc(N)ccc2c2ccc(N)cc21 | -35 | -22 | + | -36 | -2
C[C@@H]1O[C@@H](O[C@H]2C[C@@H](O)[C@]3(CO)[C@H]4[C@H](O)C[C@]5(C)[C@@H](C6COC(=O)C6)CC[C@]5(O)[C@@H]4CC[C@]3(O)C2)[C@H](O)[C@H](O)[C@H]1O (stereo not given in full) | 3 | 4 | i | 6 | 24*
C#C[C@]1(O)[C@H](O)CC2C3CC[C@H]4C[C@@H](O)CC[C@]4(C)C3CC[C@@]21C (stereo not given in full) | -1 | -1 | + | 2 | -2
COc1ccc(-n2nc(C(=O)NCC(=O)N3CCC4(CC3)OCCO4)c3ccccc3c2=O)cc1Cl | 0 | 19 | i | 7 | 0
O=C1NC(=O)N(Cc2ccco2)C(=O)/C1=C/c1ccc(-c2cccc([N+](=O)[O-])c2)o1 | 24 | 30 | i | 31* | -1
O=C1NC(=O)N(Cc2ccco2)C(=O)/C1=C\c1cccn1CCOc1ccc(Cl)cc1 | 13 | 39 | + | 2 | -1
O=c1[nH]c(=O)n(-c2ccccc2)c(O)c1/C=C/C=Nc1ccccc1 | -16 | -5 | i | -20 | 0
CC1=CC2/C=C(\C)CCC(O)C(O)/C=C/C(=O)C23C(=O)NC(CC(C)C)C3C1C (stereo not given) | 47* | 0 | i | 8 | -2
CC12CC[C@H]3[C@@H](CCC4(O)C[C@H](O)CCC34/C=N/NC(=O)c3ccc(O)cc3)C1(O)CCC2C1=CC(=O)OC1 (stereo not given in full) | 7 | 1 | i | 15 | 1
COC(=O)C1=C(c2ccc(F)cc2OCc2ccccc2)C[C@@H]2CC[C@H]1N2C(=O)NCc1ccccc1Cl | 26 | 30 | + | -3 | 0
CCCCn1c(=O)c(C(=O)Nc2ccccc2C)c(O)c2ccccc21 | 10 | -2 | i | -2 | -1
COC(=O)C1=C(c2ccccc2OCc2ccccc2)C[C@@H]2CC[C@H]1N2C(=O)NCCOc1ccc(OC)cc1 | 51* | -4 | i | 11 | -1
CN1CCN(CC(=O)Nc2ccc(Cl)cc2C(=O)c2ccccc2)CC1 | 2 | -4 | i | 2 | 1
CCOc1cc2c(cc1OCC)-n1cccc1C(c1cccc(OCC)c1O)NC2 (stereo not given) | 9 | 20 | i | 0 | -1
